From ChEMBL document CHEMBL1156424, “Withaferin a strongly elicits IkappaB kinase beta hyperphosphorylation concomitant with potent inhibition of its kinase activity” (J Biol Chem, 2007) come the findings set out here.

Active and inactive are the calls of the source. The rule behind the calls is not given here.

The nature of experiment [1]: (§1) Inhibition of TNF-induced NF-kappaB-mediated IL6 promoter expression in mouse L929sA cells by luciferase reporter gene assay. In kind it is cell-based. The gist of the method: (§2)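 Stably transfected mouse L929sA cells carrying p(IL-6κB)350hu.IL6P-luc+ (NFκB-responsive elements in front of a minimal IL-6 promoter), pretreated 1 h with compound over a concentration range, then given 2000 IU/ml TNF for 6 h. Luciferase in lysates was normalized to co-expressed β-galactosidase (chemiluminescent) and protein.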
A general note: Reporter assays use an easily measured gene product as a stand-in for the process of interest.

The target in experiment [2] is T1, Inhibitor of nuclear factor kappa-B kinase subunit beta (Mus musculus) (UniProt O88351).
T1 sequence (whole entry): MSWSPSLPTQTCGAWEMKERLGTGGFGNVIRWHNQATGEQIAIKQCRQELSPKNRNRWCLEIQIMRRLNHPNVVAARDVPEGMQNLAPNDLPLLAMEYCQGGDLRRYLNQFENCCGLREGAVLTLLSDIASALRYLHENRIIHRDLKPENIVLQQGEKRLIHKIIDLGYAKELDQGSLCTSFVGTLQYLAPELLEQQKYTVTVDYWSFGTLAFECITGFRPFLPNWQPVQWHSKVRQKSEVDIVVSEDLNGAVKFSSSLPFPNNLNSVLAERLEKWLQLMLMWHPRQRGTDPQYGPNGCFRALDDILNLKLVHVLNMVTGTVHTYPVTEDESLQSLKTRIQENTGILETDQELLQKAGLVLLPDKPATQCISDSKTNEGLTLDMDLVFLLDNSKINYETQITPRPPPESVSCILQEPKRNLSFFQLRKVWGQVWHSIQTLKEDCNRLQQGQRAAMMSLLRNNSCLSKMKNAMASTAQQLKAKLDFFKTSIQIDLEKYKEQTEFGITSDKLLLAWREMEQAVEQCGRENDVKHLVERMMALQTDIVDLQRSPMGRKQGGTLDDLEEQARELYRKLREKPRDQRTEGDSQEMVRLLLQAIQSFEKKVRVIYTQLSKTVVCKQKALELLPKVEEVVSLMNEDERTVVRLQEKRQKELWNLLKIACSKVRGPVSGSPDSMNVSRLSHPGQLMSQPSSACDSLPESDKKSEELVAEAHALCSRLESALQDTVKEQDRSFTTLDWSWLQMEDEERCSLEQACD
The experiment is described as follows: Induction of IKK-beta-mediated IkappaBalpha degradation in TNF-stimulated mouse L929sA cells at 2.8 ug/ml by Western blot. (Immunoblotting shows a protein as a band on a membrane.)

Experiment [3] deals with T1, Inhibitor of nuclear factor kappa-B kinase subunit beta (Mus musculus). The experiment is described as follows: Induction of IKK-beta-hyperphosphorylation in TNF-stimulated mouse L929sA cells at 2.8 ug/ml by Western blot.
The test system of experiment [4] is L929sA. Described as §1. In kind it is cell-based. The gist of the method:
as §2

The subject of experiment [5] is Mus musculus. The experiment is described as follows: Reduction of IL6 protein level in ip dosed zymosan-induced C57BL/6J mouse inflamed paw model measured 6 hrs after zymosan challenge. In kind it is functional, organism-based. The gist of the method:
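Mice (six per group) pretreated ip with 0.5 mg/mouse in Me2SO, DEX 150 µg/mouse or Me2SO 60 µl/mouse, 30 min before footpad zymosan. Blood drawn by retro-orbital sinus puncture under isoflurane 6 h after zymosan; IL-6 quantified by 7TD1 cell growth-stimulation bioassay. Groups compared with control by ANOVA, p<0.05 significant.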

The target of experiment [6] is T1, Inhibitor of nuclear factor kappa-B kinase subunit beta (Mus musculus). The experiment is described as follows: Reversal of induction of IKK-beta-hyperphosphorylation in TNF-stimulated mouse L929sA cells at 2.8 ug/ml in presence of 5 mM dithiothreitol.
In experiment [7] the test system is L929sA. The experiment in a line: Reversal of inhibition of TNF-induced NFkappaB/DNA binding in mouse L929sA cells at 2.8 ug/ml in presence of 250 uM dithiothreitol by electrophoretic mobility shift assay. In kind it is cell-based. The gist of the method:
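L929sA cells co-treated 1 h with 2.8 µg/ml and 250 µM DTT, then 2000 IU/ml TNF for 30 min. Equal protein from total extracts incubated 25 min with a 32P-labeled NFκB-specific oligonucleotide (labeled with [α-32P]dCTP by Klenow) for EMSA.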
Background: In EMSA bound probe runs differently from free probe, usually more slowly.

In experiment [8] the test system is Mus musculus. The experiment in a line: Antiinflammatory activity against ip dosed zymosan-induced C57BL/6J mouse inflamed paw model assessed as effect on paw swelling administered 30 mins before zymosan challenge. Type of experiment: functional, organism-based. The gist of the method: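 Male/female not stated; 8-week-old C57BL/6J mice, 10 per group. 60 µl ip of 0.5 mg/mouse in Me2SO (vehicle group: Me2SO alone; DEX 150 µg/mouse as comparator), then 30 min later zymosan (15 mg/ml in PBS) sc into right footpad, left footpad uninjected. Thickness of both footpads measured by caliper at 6, 12, 24 and 48 h; read-out is injected minus non-injected difference.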

The term IC50 denotes the midpoint of a concentration-inhibition curve. High values mean weaker potency, low ones greater potency. `CC1=C(CO)C(=O)OC([C@@H](C)C2CCC3C4C(CC[C@@]32C)[C@@]2(C)C(=O)C=CC[C@]2(O)[C@H]2O[C@@H]42)C1` (some centres not stated) showed an IC50 in experiment [1] of 90 µM. Further, the result in experiment [2] and in experiment [3] was inactive.
As to `CC1=C(CO)C(=O)O[C@@H]([C@@H](C)[C@H]2CC[C@H]3[C@@H]4C[C@H]5O[C@]56[C@@H](O)C=CC(=O)[C@]6(C)[C@H]4CC[C@]23C)C1` [WITHAFERIN A], the Efficacy in the experiment with L929sA [4] is 95%. In addition, the IC50 in experiment [1] came out at 0.25 µM. In addition, the result (in the experiment with Mus musculus [5]; in experiment [2]; in experiment [3]; in experiment [6]; with L929sA [7]; in the experiment on Mus musculus [8]) was Active.
With `C[C@@H]1C[C@H]2[C@@H]3CCC4=CC(=O)C=C[C@]4(C)[C@@]3(F)[C@@H](O)C[C@]2(C)[C@@]1(O)C(=O)CO`, the result in the experiment on Mus musculus [5] and in the experiment with Mus musculus [8] was Active.
`CC1=C(C)C(=O)O[C@@H]([C@](C)(O)[C@H]2CC[C@H]3[C@@H]4[C@@H]5O[C@@H]5[C@@]5(O)CC=CC(=O)[C@]5(C)[C@H]4CC[C@]23C)C1` [WITHANOLIDE A] showed an IC50 in experiment [1] of 50 µM. For the same compound, the result in experiment [2] and in experiment [3] was inactive.
The compound `C=C1C(=O)O[C@@H]2C[C@@H](C)[C@@H]3C=CC(=O)[C@@]3(C)[C@@H](O)[C@H]12` [HELENALIN] gave a 50% inhibitory concentration (IC50) in experiment [1] of 2.5 µM.
